Source: ChEMBL document CHEMBL5303300, “EUbOPEN Chemogenomics Library - Multiplex” (2023)
Where “and” joins values, the source holds several entries; their conditions need not be identical. Equal entries are not always repeated.

Assays:
Type in all cases: toxicity, cell-based
[1] = tested on: Fibroblast; test: Multiplex assay against human fibroblast; conditions: number of replicates 2
Summary of the method: (§1)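 Tubulin, mitochondrial-mass and membrane-permeability phenotypes are per cents of healthy-nucleus cells. Cells were gated by CellPathfinder machine learning into Hoechst high-intensity objects or normal cells, normal cells into healthy, pyknosed or fragmented nuclei, and pyknosed cells into mitotic or apoptotic. Before that, live cells stained at seeding with Hoechst33342, BioTracker Green Microtubule Cytoskeleton Dye, MitoTracker Red and Annexin V Alexa Fluor 680 were imaged on a CQ1 microscope at 37°C and 5% CO2 after compound addition.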

[2] = tested on: HEK-293T; test: Multiplex assay against HEK293T; conditions: human, number of replicates 2; summary of the method: as §1
[3] = tested on: U2OS; test: Multiplex assay against U2OS; conditions: human, number of replicates 2; summary of the method: as §1
[4] = 12 h, 1 µM, compound concentration 1 uM
[5] = 12 h, 10 µM, compound concentration 10 uM
[6] = 24 h, 1 µM, compound concentration 1 uM
[7] = 24 h, 10 µM, compound concentration 10 uM
[8] = 48 h, 1 µM, compound concentration 1 uM
[9] = 48 h, 10 µM, compound concentration 10 uM

COc1c(OCCCN2CCOCC2)ccc2c1N=C(NC(=O)c1cnc(N)nc1)N1CCN=C21 [COPANLISIB]
Population Apoptotic (%) [1, 4]: 39% and 50% | Population Fragmented Nuclei (%) [1, 4]: 8% and 10% | Population Healthy Nuclei (%) [1, 4]: 65% and 63% | Population Hoechst High Intensity Objects (%) [1, 4]: 0% | Population Membrane Permeable-Phenotype (%) [1, 4]: 1% and 7% | Population Mitochondria Different-Phenotype (%) [1, 4]: 0% and 3% | Population Mitotic Cells (%) [1, 4]: 60% and 50% | Population Normal (%) [1, 4]: 100% | Population Pyknosed Nuclei (%) [1, 4]: 26% | Population Tubulin-Different-Phenotype (%) [1, 4]: 1% and 7% | Total Cell Count [1, 4]: 157 and 180 | Population Apoptotic (%) [1, 5]: 52% and 45% | Population Fragmented Nuclei (%) [1, 5]: 10% and 13% | Population Healthy Nuclei (%) [1, 5]: 77% and 74% | Population Hoechst High Intensity Objects (%) [1, 5]: 0% | Population Membrane Permeable-Phenotype (%) [1, 5]: 7% and 2% | Population Mitochondria Different-Phenotype (%) [1, 5]: 3% and 2% | Population Mitotic Cells (%) [1, 5]: 47% and 54% | Population Normal (%) [1, 5]: 100% | Population Pyknosed Nuclei (%) [1, 5]: 12% and 11% | Total Cell Count [1, 5]: 149 and 188 | Population Apoptotic (%) [1, 6]: 48% and 57% | Population Fragmented Nuclei (%) [1, 6]: 14% and 8% | Population Healthy Nuclei (%) [1, 6]: 60% and 71% | Population Hoechst High Intensity Objects (%) [1, 6]: 0% | Population Membrane Permeable-Phenotype (%) [1, 6]: 2% and 5% | Population Mitochondria Different-Phenotype (%) [1, 6]: 1% and 2% | Population Mitotic Cells (%) [1, 6]: 51% and 42% | Population Normal (%) [1, 6]: 100% | Population Pyknosed Nuclei (%) [1, 6]: 25% and 20% | Population Tubulin-Different-Phenotype (%) [1, 6]: 2% and 5% | Total Cell Count [1, 6]: 155 and 165 | Population Apoptotic (%) [1, 7]: 76% and 60% | Population Fragmented Nuclei (%) [1, 7]: 18% and 16% | Population Healthy Nuclei (%) [1, 7]: 63% and 72% | Population Hoechst High Intensity Objects (%) [1, 7]: 0% | Population Membrane Permeable-Phenotype (%) [1, 7]: 3% and 0% | Population Mitochondria Different-Phenotype (%) [1, 7]: 2% and 1% | Population Mitotic Cells (%) [1, 7]: 23% and 39% | Population Normal (%) [1, 7]: 100% | Population Pyknosed Nuclei (%) [1, 7]: 17% and 11% | Population Tubulin-Different-Phenotype (%) [1, 7]: 9% and 2% | Total Cell Count [1, 7]: 174 and 209 | Population Apoptotic (%) [1, 8]: 73% and 57% | Population Fragmented Nuclei (%) [1, 8]: 7% and 14% | Population Healthy Nuclei (%) [1, 8]: 70% and 71% | Population Hoechst High Intensity Objects (%) [1, 8]: 0% | Population Membrane Permeable-Phenotype (%) [1, 8]: 6% and 10% | Population Mitochondria Different-Phenotype (%) [1, 8]: 0% | Population Mitotic Cells (%) [1, 8]: 26% and 42% | Population Normal (%) [1, 8]: 100% | Population Pyknosed Nuclei (%) [1, 8]: 21% and 14% | Population Tubulin-Different-Phenotype (%) [1, 8]: 2% and 3% | Total Cell Count [1, 8]: 140 and 176 | Population Apoptotic (%) [1, 9]: 68% and 77% | Population Fragmented Nuclei (%) [1, 9]: 15% and 18% | Population Healthy Nuclei (%) [1, 9]: 70% | Population Hoechst High Intensity Objects (%) [1, 9]: 1% and 0% | Population Membrane Permeable-Phenotype (%) [1, 9]: 11% and 4% | Population Mitochondria Different-Phenotype (%) [1, 9]: 1% and 2% | Population Mitotic Cells (%) [1, 9]: 32% and 22% | Population Normal (%) [1, 9]: 98% and 100% | Population Pyknosed Nuclei (%) [1, 9]: 14% and 10% | Total Cell Count [1, 9]: 176 and 205 | Population Apoptotic (%) [2, 4]: 66% and 65% | Population Fragmented Nuclei (%) [2, 4]: 7% and 3% | Population Healthy Nuclei (%) [2, 4]: 66% and 82% | Population Hoechst High Intensity Objects (%) [2, 4]: 14% and 12% | Population Membrane Permeable-Phenotype (%) [2, 4]: 2% and 1% | Population Mitochondria Different-Phenotype (%) [2, 4]: 43% and 39% | Population Mitotic Cells (%) [2, 4]: 33% and 34% | Population Normal (%) [2, 4]: 85% and 87% | Population Pyknosed Nuclei (%) [2, 4]: 25% and 13% | Population Tubulin-Different-Phenotype (%) [2, 4]: 57% and 58% | Total Cell Count [2, 4]: 337 and 345 | Population Apoptotic (%) [2, 5]: 67% and 62% | Population Fragmented Nuclei (%) [2, 5]: 7% and 2% | Population Healthy Nuclei (%) [2, 5]: 74% and 83% | Population Hoechst High Intensity Objects (%) [2, 5]: 13% and 11% | Population Membrane Permeable-Phenotype (%) [2, 5]: 1% and 0% | Population Mitochondria Different-Phenotype (%) [2, 5]: 60% and 66% | Population Mitotic Cells (%) [2, 5]: 32% and 37% | Population Normal (%) [2, 5]: 86% and 88% | Population Pyknosed Nuclei (%) [2, 5]: 18% and 13% | Population Tubulin-Different-Phenotype (%) [2, 5]: 68% and 71% | Total Cell Count [2, 5]: 237 and 220 | Population Apoptotic (%) [2, 6]: 76% and 67% | Population Fragmented Nuclei (%) [2, 6]: 5% and 3% | Population Healthy Nuclei (%) [2, 6]: 74% and 80% | Population Hoechst High Intensity Objects (%) [2, 6]: 16% and 20% | Population Membrane Permeable-Phenotype (%) [2, 6]: 1% | Population Mitochondria Different-Phenotype (%) [2, 6]: 35% and 33% | Population Mitotic Cells (%) [2, 6]: 23% and 32% | Population Normal (%) [2, 6]: 83% and 79% | Population Pyknosed Nuclei (%) [2, 6]: 20% and 15% | Population Tubulin-Different-Phenotype (%) [2, 6]: 56% and 60% | Total Cell Count [2, 6]: 382 and 316 | Population Apoptotic (%) [2, 7]: 80% and 50% | Population Fragmented Nuclei (%) [2, 7]: 6% and 2% | Population Healthy Nuclei (%) [2, 7]: 76% and 82% | Population Hoechst High Intensity Objects (%) [2, 7]: 20% and 16% | Population Membrane Permeable-Phenotype (%) [2, 7]: 2% and 1% | Population Mitochondria Different-Phenotype (%) [2, 7]: 52% and 58% | Population Mitotic Cells (%) [2, 7]: 19% and 50% | Population Normal (%) [2, 7]: 79% and 83% | Population Pyknosed Nuclei (%) [2, 7]: 17% and 15% | Population Tubulin-Different-Phenotype (%) [2, 7]: 67% and 68% | Total Cell Count [2, 7]: 229 and 189 | Population Apoptotic (%) [2, 8]: 62% and 63% | Population Fragmented Nuclei (%) [2, 8]: 9% and 12% | Population Healthy Nuclei (%) [2, 8]: 75% and 78% | Population Hoechst High Intensity Objects (%) [2, 8]: 20% and 26% | Population Membrane Permeable-Phenotype (%) [2, 8]: 1% and 3% | Population Mitochondria Different-Phenotype (%) [2, 8]: 16% and 6% | Population Mitotic Cells (%) [2, 8]: 37% and 36% | Population Normal (%) [2, 8]: 79% and 73% | Population Pyknosed Nuclei (%) [2, 8]: 15% and 8% | Population Tubulin-Different-Phenotype (%) [2, 8]: 70% and 43% | Total Cell Count [2, 8]: 374 and 726 | Population Apoptotic (%) [2, 9]: 68% and 74% | Population Fragmented Nuclei (%) [2, 9]: 9% and 6% | Population Healthy Nuclei (%) [2, 9]: 66% and 76% | Population Hoechst High Intensity Objects (%) [2, 9]: 20% and 25% | Population Membrane Permeable-Phenotype (%) [2, 9]: 4% and 2% | Population Mitochondria Different-Phenotype (%) [2, 9]: 41% and 45% | Population Mitotic Cells (%) [2, 9]: 31% and 25% | Population Normal (%) [2, 9]: 79% and 74% | Population Pyknosed Nuclei (%) [2, 9]: 24% and 16% | Population Tubulin-Different-Phenotype (%) [2, 9]: 68% and 72% | Total Cell Count [2, 9]: 262 and 245 | Population Apoptotic (%) [3, 4]: 100% and 76% | Population Healthy Nuclei (%) [3, 4]: 60% and 87% | Population Hoechst High Intensity Objects (%) [3, 4]: 0% | Population Membrane Permeable-Phenotype (%) [3, 4]: 0% and 2% | Population Mitochondria Different-Phenotype (%) [3, 4]: 0% | Population Mitotic Cells (%) [3, 4]: 0% and 23% | Population Normal (%) [3, 4]: 100% | Population Pyknosed Nuclei (%) [3, 4]: 4% and 7% | Population Tubulin-Different-Phenotype (%) [3, 4]: 93% and 90% | Population Apoptotic (%) [3, 5]: 100% and 76% | Population Healthy Nuclei (%) [3, 5]: 32% and 80% | Population Hoechst High Intensity Objects (%) [3, 5]: 0% | Population Mitochondria Different-Phenotype (%) [3, 5]: 10% and 1% | Population Mitotic Cells (%) [3, 5]: 0% and 24% | Population Normal (%) [3, 5]: 100% | Population Pyknosed Nuclei (%) [3, 5]: 16% and 15% | Population Tubulin-Different-Phenotype (%) [3, 5]: 80% | Population Apoptotic (%) [3, 6]: 100% and 70% | Population Healthy Nuclei (%) [3, 6]: 56% and 86% | Population Hoechst High Intensity Objects (%) [3, 6]: 0% | Population Membrane Permeable-Phenotype (%) [3, 6]: 0% and 2% | Population Mitochondria Different-Phenotype (%) [3, 6]: 0% and 1% | Population Normal (%) [3, 6]: 100% | Population Pyknosed Nuclei (%) [3, 6]: 8% and 10% | Population Tubulin-Different-Phenotype (%) [3, 6]: 100% and 89% | Population Apoptotic (%) [3, 7]: 50% and 64% | Population Hoechst High Intensity Objects (%) [3, 7]: 2% and 0% | Population Mitotic Cells (%) [3, 7]: 50% and 35% | Population Normal (%) [3, 7]: 97% and 100% | Population Pyknosed Nuclei (%) [3, 7]: 22% | Population Tubulin-Different-Phenotype (%) [3, 7]: 75% and 84% | Population Apoptotic (%) [3, 8]: 80% and 72% | Population Healthy Nuclei (%) [3, 8]: 41% and 88% | Population Hoechst High Intensity Objects (%) [3, 8]: 4% and 0% | Population Membrane Permeable-Phenotype (%) [3, 8]: 0% and 2% | Population Mitochondria Different-Phenotype (%) [3, 8]: 0% and 1% | Population Mitotic Cells (%) [3, 8]: 20% and 27% | Population Normal (%) [3, 8]: 96% and 99% | Population Pyknosed Nuclei (%) [3, 8]: 20% and 8% | Population Tubulin-Different-Phenotype (%) [3, 8]: 100% and 95% | Population Apoptotic (%) [3, 9]: 92% and 79% | Population Hoechst High Intensity Objects (%) [3, 9]: 0% and 1% | Population Mitochondria Different-Phenotype (%) [3, 9]: 0% and 3% | Population Mitotic Cells (%) [3, 9]: 7% and 20% | Population Normal (%) [3, 9]: 100% and 98% | Population Pyknosed Nuclei (%) [3, 9]: 34% and 35%
